15 compounds from ChEMBL document CHEMBL3271955, “Design, synthesis, and correlation analysis of 7-substituted 4-hydroxyquinoline-3-carboxylic acids as inhibitors of cellular respiration” (J Med Chem, 1977) can be followed below.

As usually defined, the logP is a log measure of how a compound divides between an organic and an aqueous phase. High values mean a more lipophilic compound, low ones a more hydrophilic compound.

One data set relates to Ehrlich. As to the kind of experiment: Inhibition of respiration in mouse Ehrlich ascites cells after 30 mins incubation at 37 degC by whole cell model. Type of data set: functional, cell-based. The note with it: 0.5 h, read-out: I50. The essentials:
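Ehrlich ascites cells passaged weekly in Swiss white mice; fluid from 7-10 day tumors, saline-washed, held on ice at ~0.30 g/mL. Cells incubated in glucose-free phosphate Ringer with DMSO vehicle or DMSO plus inhibitor, 30 min at 37 °C. O2 uptake read by oxygen electrode. At least four concentrations in triplicate; I50 by least squares of % inhibition vs concentration.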

Data set [1] has as its target T1, Malate dehydrogenase, mitochondrial (Homo sapiens, UniProt P40926).
T1 sequence (P40926 whole entry): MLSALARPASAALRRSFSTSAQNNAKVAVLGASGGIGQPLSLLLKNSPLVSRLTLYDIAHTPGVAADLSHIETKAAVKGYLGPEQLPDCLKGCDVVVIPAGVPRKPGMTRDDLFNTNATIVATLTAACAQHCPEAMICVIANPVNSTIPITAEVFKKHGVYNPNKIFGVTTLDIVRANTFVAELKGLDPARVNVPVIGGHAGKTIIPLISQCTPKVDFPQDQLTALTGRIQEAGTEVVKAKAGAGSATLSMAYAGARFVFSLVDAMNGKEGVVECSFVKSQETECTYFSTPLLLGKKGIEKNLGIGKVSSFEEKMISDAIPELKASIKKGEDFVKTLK
As to the kind of experiment: Inhibition of malate dehydrogenase (unknown origin) by spectrophotometry. The following applies: read-out: I50. The essentials: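 Malate dehydrogenase of unstated source diluted in pH 7.4 Tris to give 0.01-0.02 OD/min at 340 nm. Cuvette holds L-malate (2 mM stock), NAD+ (0.80 mM stock) and 0.05 M Tris pH 8.4, with inhibitor in Me2SO, at 25 °C. Reaction started with enzyme; NADH formation read at 340 nm. Four inhibitor levels in triplicate; I50 from least-squares dose-response line.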

A short description of data set [2]: Lipophilicity, log P of the compound. Type of data set: physicochemical. The following applies: octanol/water.

For the compound `O=C(O)c1cnc2cc(S(=O)(=O)O)ccc2c1O`, the IC50 in the data set with Ehrlich came to 1300 µM; in data set [1] it was 2140 µM.

Take `O=C(O)c1cnc2cc(O)ccc2c1O`: the IC50 in the data set with Ehrlich was determined as 910 µM; in data set [1] it was 490 µM.

Take `CN(C)c1ccc2c(O)c(C(=O)O)cnc2c1`: the figures for the IC50 (with Ehrlich; in data set [1]) were 470 µM and 480 µM, respectively.

Regarding `O=C(O)c1ccc2c(O)c(C(=O)O)cnc2c1`, the IC50 is 5770 µM in the data set with Ehrlich and 1070 µM in data set [1].

For the compound `O=C(O)c1cnc2cc([N+](=O)[O-])ccc2c1O`, the figures for the IC50 (with Ehrlich; in data set [1]) were 580 µM and 1890 µM, respectively.

With `NS(=O)(=O)c1ccc2c(O)c(C(=O)O)cnc2c1`, the results for the IC50 (in the data set on Ehrlich; in data set [1]) were 3400 µM and 950 µM, respectively.

Take `CC(=O)c1ccc2c(O)c(C(=O)O)cnc2c1`: the IC50 in the data set with Ehrlich is 790 µM; in data set [1], 910 µM.

`O=C(O)c1cnc2cc(OCc3ccc(Cl)c(Cl)c3)ccc2c1O`: the IC50 in the data set with Ehrlich is 15 µM; in data set [1], 5 µM.

As for `O=C(O)c1cnc2cc(OCc3ccccc3)ccc2c1O`, the IC50 in the data set on Ehrlich is 38 µM; in data set [1] it was 32 µM.

`O=C(O)c1cnc2ccccc2c1O`: the IC50 in the data set on Ehrlich stood at 1060 µM. For the same compound, the logP in data set [2] was determined as 0.23.

`NC(=O)c1ccc2c(O)c(C(=O)O)cnc2c1`: the IC50 amounted to 5820 µM in the data set on Ehrlich and 740 µM in data set [1].

With `CS(=O)(=O)c1ccc2c(O)c(C(=O)O)cnc2c1`, the IC50 in the data set on Ehrlich is 1790 µM; in data set [1], 660 µM.

In the case of `O=C(O)c1cnc2cc(Cl)ccc2c1O`, the IC50 in the data set with Ehrlich is 140 µM; in data set [1], 3620 µM.

On to `O=C(O)c1cnc2cc(F)ccc2c1O`, for which the IC50 in the data set on Ehrlich is 500 µM; in data set [1], 10600 µM.

`COc1ccc2c(O)c(C(=O)O)cnc2c1`: in the data set on Ehrlich, the IC50 came to 520 µM.
